# From PubChem BioAssay
# NS3 helicase inh = HCV NS3 helicase inhibition; AID 1800; inhibition, % at 10.9 µM; NS3 helicase DNA unwinding, Cy5 molecular beacon fluorescence; actives 0.56% (n = 290,000);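 active = inhibition above the mean of all tested compounds plus 3 SD, set per campaign, cut at about 35% in these data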;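 also: 0% = DMSO wells and 100% = thioflavine S control wells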
#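 test system = hepatitis C virus NS3 helicase domain fragment enzyme | reagent = annealed dual-labelled DNA beacon duplex, ATP-started | times = 1 h at 25 °C | detection = Cy5 fluorescence, 0 and 60 min reads | read-out basis = percent inhibition from t60/t0 fluorescence ratio | control set = DMSO and thioflavine S | replication = one well per compound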
# PRMT1 inh = blocks human protein arginine methyltransferase 1; recombinant PRMT1, activity-based probe fluorescence polarization; inhibition, % at 2.79 µM; actives 1.3% (n = 370,000); AID 652257;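 active = inhibition above about 21% made by adding two undisclosed values, limit read from the data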
# ABHD5 PLIN5 PPI = ABHD5-PLIN5 protein interaction inhibition; inhibition, % at 4 µM; actives 0.78% (n = 360,000); AID 602281; Split G. princeps luciferase complementation, luminescence, 4 h;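 active = inhibition above the mean inhibition across every tested compound plus 3 SD, cut at about 22% in these data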;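 also: 0% = DMSO only wells and the 100% control is not disclosed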
# core dimer inh = HCV core protein dimerization inhibition; TR-FRET GST/Flag-core106 dimerization, 1536-well; actives 0.33% (n = 300,000); AID 1899; inhibition, % at 5 µM;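 active = inhibition above the mean of all tested compounds plus 3 SD, set per screening campaign, cut at about 45% in these data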
#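 assay system = GST-tagged and Flag-tagged HCV core protein residues 1-106 | controls = unlabelled core106 and no-GST-core106 wells | incubation = compound-protein-antibody incubation 4 h at 22.5 °C | probe or stimulus = Eu donor and XL665 acceptor anti-tag antibodies | read-out = % inhibition based on acceptor/donor emission ratio | signal = TR-FRET 671 and 617 nm emission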
# APOBEC3G inh = inhibitors of human APOBEC3G DNA deaminase. recombinant A3G, ssDNA deamination FAM/TAMRA fluorescence. inhibition, % at 20 µM. actives 0.28% (n = 330,000). AID 493012. Q9HC16;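 active = inhibition of at least 40% at 20 µM, with no more than 30% in the related APOBEC3A deaminase screen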;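 also: plate controls were DMSO wells with A3G for no effect and wells lacking A3G enzyme for full effect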
# Target sequence (Q9HC16 whole entry, looked up): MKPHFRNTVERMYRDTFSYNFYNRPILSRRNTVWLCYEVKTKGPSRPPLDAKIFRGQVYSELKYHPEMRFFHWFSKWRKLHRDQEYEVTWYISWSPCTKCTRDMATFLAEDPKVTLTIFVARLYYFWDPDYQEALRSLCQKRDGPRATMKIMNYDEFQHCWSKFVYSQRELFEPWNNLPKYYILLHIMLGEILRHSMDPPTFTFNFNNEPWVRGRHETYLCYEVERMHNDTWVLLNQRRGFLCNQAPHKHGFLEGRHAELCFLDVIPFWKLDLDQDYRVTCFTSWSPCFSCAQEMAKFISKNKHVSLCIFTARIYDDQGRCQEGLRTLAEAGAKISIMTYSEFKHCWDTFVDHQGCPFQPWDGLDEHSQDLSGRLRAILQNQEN
# A3A deaminase = blocks human APOBEC3A ssDNA deamination. P31941. recombinant A3A, FAM/TAMRA ssDNA deamination fluorescence. inhibition, % at 20 µM. actives 0.41% (n = 330,000). AID 493011;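 active = at least 40% inhibition at 20 µM here, with at most 30% in a related deaminase screen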;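 also: plate controls were A3A with DMSO for no effect and wells lacking A3A enzyme for full effect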
# Target sequence (P31941 whole entry, looked up): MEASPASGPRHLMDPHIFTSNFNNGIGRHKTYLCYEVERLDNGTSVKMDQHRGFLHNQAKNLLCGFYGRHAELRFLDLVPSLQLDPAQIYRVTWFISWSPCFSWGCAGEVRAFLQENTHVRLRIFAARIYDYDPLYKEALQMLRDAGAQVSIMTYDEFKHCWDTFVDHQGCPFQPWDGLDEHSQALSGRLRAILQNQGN
# * = called active by the depositor; / = no result shown. Most compounds without a hit are left out; they make up all but 2.9% or so of the library.
SMILES,NS3 helicase inh,PRMT1 inh,ABHD5 PLIN5 PPI,core dimer inh,APOBEC3G inh,A3A deaminase
CCCOC(=O)c1ccc(Oc2c(-c3ccc(O)cc3O)n[nH]c2C)cc1,-4,2,3,1,-2,0
CSc1ccc(/C=C/C(=O)c2ccc(NC(=O)C(C)C)cc2)cc1,-13,1,23*,2,9,1
COc1ccc(NS(=O)(=O)c2cccc(C(=O)NCCCN3CCCC3=O)c2)cc1,/,-2,-2,-3,-6,0
CC(=O)Oc1cccc(/C=c2\sc3nc(-c4ccco4)nn3c2=O)c1,24,2,8,7,17,40
Cc1cccn2c(=O)c3cc(C(=O)NC4CCCCC4)c(=N)n(Cc4ccccc4)c3nc12,-18,1,4,6,-1,2
O=[N+]([O-])CC(=Nc1ccc(Cl)cc1)N/N=C\c1oc(O)c2ccccc12,8,14,0,61*,0,1
O=C(CSc1ccc(-c2ccccn2)nn1)Nc1ccc(F)cc1F,-43,0,1,1,-4,-3
CSc1nc(SCC(=O)NCc2ccco2)c2c3c(sc2n1)CN(C)CC3,6,9,-4,48*,54,49
COCCNC(=O)C1(C)CCN(C(=O)c2ccc(C(F)(F)F)nc2C)C1 (stereo not drawn),/,-4,7,/,/,/
C#CCOCCOCCOCCNc1nc(N2CCN(C(=O)CCCCCCCCCCNC(=O)[C@H](CCCCN)n3cc(C[C@@H](C)CC)nn3)CC2)nc(N2CCN(C(=O)CCCCCCCCCCNC(=O)[C@H](CCCCN)n3cc(C[C@@H](C)CC)nn3)CC2)n1,/,/,58*,12,/,/
Cc1oc(-c2ccccc2F)nc1CSCC(=O)NC1CCCC1,9,24*,-1,2,-5,-5
CC(C)CC(=O)/C(=C/c1ccc(N(C)C)cc1)n1cncn1,-2,-4,1,10,-7,-6
CC(=O)NC(c1ccccc1)c1nc(-c2cccs2)cs1 (stereo not drawn),/,2,-3,/,/,/
O=C1CCSC2=C1SCc1sccc12,/,5,22*,/,/,/
Nc1ccn([C@@H]2O[C@H](C(=O)N[C@H]3c4ccccc4C[C@H]3O)[C@@H](O)[C@H]2O)c(=O)n1,/,-1,0,/,/,/
C=C[C@]1(C)C=C2CC[C@H]3[C@@](C)(CCC[C@@]3(C)C(=O)O)[C@@H]2CC1,/,/,1,/,-7,0
C/C(=C/c1oc2ccc(O)cc2c1[N+](=O)[O-])N(C)C,9,24*,4,-19,0,0
COc1ccc(N2C(=O)[C@@H]3[C@H](C2=O)[C@H](C(=O)c2ccc(OC(C)=O)cc2)N2N=CC=C[C@@H]32)cc1,-8,/,/,46*,-5,-7
COc1cc(N=Nc2ccc(Br)cc2)cc(C=O)c1O,/,0,0,/,/,/
Cc1ccc(N=Cc2c(O)n(-c3ccc4c(c3)OCO4)c(=O)c3ccccc23)cc1,19,-1,4,62*,-8,-1
COc1ccc(NC(=O)C2CSC(C)(C)N2C=O)cc1 (stereo not drawn),9,1,1,1,-4,-1
Cc1ccc(NC(=O)/C=C\C(=O)NCC(=O)O)cc1,0,24*,3,-3,-2,1
Cc1ccc(-c2cc(C(=O)OCC(=O)N(C)c3c(N)n(Cc4ccccc4)c(=O)[nH]c3=O)c3ccccc3n2)o1,/,24*,8,16,-2,0
O=C(NCc1ccc(F)cc1F)[C@@H]1CCCN1C(=O)[C@@H]1CCCN1C(=O)c1cccs1,/,-3,-3,/,/,/
Cc1cc(C)cc(C(O)c2ncc(-c3ccccc3)[nH]2)c1 (stereo not drawn),/,-1,-5,/,/,/
SMILES,NS3 helicase inh,PRMT1 inh,ABHD5 PLIN5 PPI,core dimer inh,APOBEC3G inh,A3A deaminase
CCN(CC)c1ccc(NC(=O)CSc2ccsc2[N+](=O)[O-])c(C)c1,15,1,-15,49*,3,13
CCn1c(N2CCN(CC(=O)c3c(C)n(C)c4ccc(OC)cc34)CC2)nc2c1c(=O)[nH]c(=O)n2C,1,-1,-3,-2,5,2
O=C(OCc1ccccc1)c1ccc(NCc2cc(O)ccc2O)cc1,/,22*,16,/,/,/
CC1CCC(NC(=O)CN2CCN(S(=O)(=O)c3ccc(Br)s3)CC2)CC1 (stereo not drawn),/,2,16,/,/,/
Cc1nn(-c2ccccc2)c(C)c1C(=O)OCC(O)=C(C#N)c1nc2ccccc2[nH]1,/,-3,1,/,/,/
CCc1nc2ccc(C(=O)NCCN3CCNC3=O)cn2c1N(C)Cc1ccc(OC)cc1,/,4,2,/,/,/
C=CCNC(=O)c1ccc(Cl)cc1Cl,2,0,2,-5,-4,-3
CC(NC(=O)CNC(=O)c1ccccc1Br)c1cccs1 (stereo not drawn),/,6,5,/,-3,-2
Cc1cc(C(=O)CN2C(=O)C(=O)N(CCC3=CCCCC3)C2=O)c(C)n1C,/,1,-7,/,-6,-4
Cc1ccc([C@H]2C(C#N)=C(N)Oc3cc(C)oc(=O)c32)o1,1,22*,10,-3,-4,-2
O=C(O)c1cccnc1Sc1ccccc1Cl,16,4,-11,4,-1,3
Cc1ccc(N2NC(=O)/C(=C\c3cc4c(cc3[N+](=O)[O-])OCO4)C2=O)cc1C,30,24*,-7,0,/,/
CC(O)(c1ccc(F)c(F)c1)c1nc(-c2ccoc2)cs1 (stereo not drawn),/,-2,22*,/,/,/
CC=CCn1c(SCc2ccccc2)nc2c1c(=O)[nH]c(=O)n2C,/,24*,3,/,/,/
CC(=O)c1cnc(-c2ccccn2)s1,-1,22*,-3,-2,0,-2
COc1ccc([C@H]2C[C@@H](O)C[C@@H](CCn3cc(-c4ccccc4)nn3)O2)cc1,/,-1,-2,/,/,/
COc1ccc(S(=O)(=O)Nc2ccc(O)c3ccccc23)cc1,9,23*,2,-2,-3,1
Cc1nnc2ccc(-c3ccc(NC(=O)Cc4cccs4)cc3)nn12,-5,2,-1,56*,6,10
Cc1csc(N=Cc2ccc([N+](=O)[O-])o2)n1,/,23*,-4,/,/,/
Oc1c(N=Nc2nn[nH]n2)ccc2ccccc12,/,35*,-46,/,/,/
Cc1cc(NC(=O)c2cc(-c3ccncc3)nc3c(C)cccc23)no1,-3,0,2,54*,-2,-4
COc1ccc(C(=O)COC(=O)c2ccc(OC)c(OC)c2)cc1OC,-4,-6,5,3,2,6
COc1ccc(C(=O)NCc2nnc(SCC(=O)Nc3nc4ccccc4s3)o2)cc1,15,23*,-6,-13,1,2
